{"data": "Measured values collected from several papers", "target": "Casein kinase I isoform gamma-2 (CSNK1G2, Homo sapiens, UniProt P78368)", "note": "Protocols differ between the studies behind these lines."}
{"assay": "binding, competition with immobilised ligand", "setting": "1 µM", "remaining binding [%]": 100, "SMILES": "Nc1ncc2c(n1)-c1c([nH]c3ccc(C#CC4CC4)cc13)CCCC2"}
{"assay": "cell-free assay, competition with immobilised ligand", "setting": "1 µM", "remaining binding [%]": 93, "SMILES": "CCS(=O)(=O)c1cc2cc(C[C@](O)(CC(C)(C)c3ccc(F)cc3C(N)=O)C(F)(F)F)[nH]c2cn1"}
{"assay": "binding", "setting": "1 µM", "remaining binding [%]": 64, "SMILES": "C[C@H]1CCN(c2nccc(-c3cnn4ncccc34)n2)C1"}
{"assay": "binding, competition with immobilised ligand", "setting": "1 µM", "remaining binding [%]": 94, "SMILES": "O=C(c1ccc(Nc2nccc(-c3cc4ccccc4s3)n2)cc1)N1CCC(N2CCCC2)CC1"}
{"assay": "binding, competition with immobilised ligand", "setting": "1 µM", "remaining binding [%]": 83, "SMILES": "O=C(NCC1CCOCC1)c1n[nH]cc1NC(=O)c1c(F)cccc1F"}
{"assay": "cell-free assay, competition with immobilised ligand", "setting": "1 µM", "remaining binding [%]": 100, "SMILES": "Cn1nc(C(F)(F)F)cc1-c1cnc(N2CCc3cc(S(=O)(=O)Nc4c(F)cc(Cl)cc4F)cc(N4CCCC4=O)c32)nc1"}
{"assay": "cell-free assay, competition with immobilised ligand", "setting": "10 µM", "remaining binding [%]": 93, "SMILES": "CC(C)(C)c1ccc(-c2nc(CBr)nn2-c2cccc(O)c2)cc1"}
{"assay": "cell-free assay, competition with immobilised ligand", "setting": "1 µM", "remaining binding [%]": 100, "SMILES": "CN([C@@H]1CCc2c(CC(=O)O)c3cc(S(C)(=O)=O)ccc3n2C1)S(=O)(=O)c1ccc(F)cc1"}
{"assay": "binding, competition with immobilised ligand", "setting": "10 µM", "remaining binding [%]": 80, "SMILES": "c1cncc(-c2cccc(Nc3nccc(NC4CCCCC4)n3)c2)c1"}
{"assay": "cell-free assay, competition with immobilised ligand", "setting": "1 µM", "remaining binding [%]": 100, "SMILES": "CN([C@@H]1CCc2c(CC(=O)O)c3ccccc3n2C1)S(=O)(=O)c1ccc(F)cc1"}
{"assay": "binding", "setting": "1 µM", "remaining binding [%]": 100, "SMILES": "Cc1cnn2ncc(-c3ccnc(N(C)C)n3)c2c1"}
{"assay": "binding, competition with immobilised ligand", "setting": "1 µM", "remaining binding [%]": 100, "SMILES": "O=C(NCCCN1CCOCC1)c1ccc(Nc2ncc(Cl)c(-c3ccc(Cl)s3)n2)cc1"}
{"assay": "binding", "setting": "1 µM", "remaining binding [%]": 82, "SMILES": "N[C@@H]1CCN(c2nccc(-c3cnn4ncccc34)n2)C1"}
{"assay": "cell-free assay, competition with immobilised ligand", "setting": "1 µM", "remaining binding [%]": 98, "SMILES": "CNCc1ccccc1-c1csc([C@@H](C)Nc2nc(C)nc3cc(OC)c(OC)cc23)c1"}
{"assay": "binding", "setting": "1 µM", "remaining binding [%]": 81, "SMILES": "COc1ccnn2ncc(-c3ccnc(N(C)C)n3)c12"}
{"assay": "binding, competition with immobilised ligand", "setting": "1 µM", "remaining binding [%]": 100, "SMILES": "O=C(NCCCN1CCOCC1)c1ccc(Nc2nccc(-c3cc4ccccc4s3)n2)cc1"}
{"assay": "binding", "setting": "1 µM", "remaining binding [%]": 74, "SMILES": "F[C@@H]1CCN(c2nccc(-c3cnn4ncccc34)n2)C1"}
{"assay": "binding, competition with immobilised ligand", "setting": "1 µM", "remaining binding [%]": 97, "SMILES": "CNC(=O)[C@@H]1CC[C@@H](n2c(-c3ccc4cnccc4c3)nc3ccc(C(=O)NCc4cccc(C(N)=O)c4)cc32)C1"}
{"assay": "cell-free assay, competition with immobilised ligand", "setting": "1 µM", "remaining binding [%]": 88, "SMILES": "O=C1CCc2cc(Nc3cc(OC4CCOCC4)c([N+](=O)[O-])cc3Cl)ccc2N1"}
{"assay": "binding", "setting": "1 µM", "remaining binding [%]": 77, "SMILES": "c1cnn2ncc(-c3ccnc(N4CCC45COC5)n3)c2c1"}
